Columns and labels:
[1] = Lethal dose when administered intravenously; format: toxicity; conditions: mouse, iv
[2] = test system: CX-1; assay: In vitro inhibition of growth of human carcinoma CX-1 cell line (clonogenic assay).; format: functional, cell-based
[3] = test system: CV-1; assay: Compound was tested in vitro for inhibition of growth of cytotoxic CV-1 cell line; format: functional, cell-based, Homo sapiens; conditions: Chlorocebus aethiops
[4] = test system: Mus musculus; assay: In vivo ratio of median survival time of drug-treated to control, untreated tumor-bearing mice at a dose of 4 mg/kg for 7 days; format: functional
[5] = Lethal dose when administered intraperitoneally; format: toxicity; conditions: mouse, ip
[6] = test system: Mus musculus; assay: Tumor inhibition (TI) ratio at a dose of 1 mg/kg for 4 day; format: functional
[7] = test system: KB; assay: In vitro inhibition of growth of KB cells (cytotoxic assay).; format: functional, cell-based, Homo sapiens
[8] = test system: Mus musculus; assay: In vivo ratio of median survival time of drug-treated to control, untreated tumor-bearing mice at a dose of 5 mg/kg for 3 days; format: functional
[9] = test system: Mus musculus; assay: In vivo ratio of median survival time of drug-treated to control, untreated tumor-bearing mice at a dose of 10 mg/kg for 1 day; format: functional
[10] = The solubility in water was determined; format: ADME
[11] = The solubility in 0.9% saline was determined; format: ADME
[12] = test system: Mus musculus; assay: In vivo ratio of median survival time of drug-treated to control, untreated tumor-bearing mice at a dose of 10 mg/kg for 5 days; format: functional
[13] = test system: Mus musculus; assay: In vivo ratio of median survival time of drug-treated to control, untreated tumor-bearing mice at a dose of 5 mg/kg for 5 days; format: functional
[14] = test system: CV-1; assay: The IC50 value for 50%inhibition of cells on clonogenic CV-1 […] cytotoxic cell lines.; format: functional, cell-based; conditions: Chlorocebus aethiops
How it was run: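 CV-1 cytotoxicity assay: cells seeded at 4×10^4 per 20 mm plate at 37 °C in 5% CO2. Next day, cells were exposed to varying compound concentrations for 1 week, stained with crystal violet, and viable cells counted.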

[15] = test system: Mus musculus; assay: Tumor inhibition (TI) ratio at a dose of 3 mg/kg for 4 day; format: functional
How it was run: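 BDF1 mice (male, inbred, 5-week-old, ~1 week acclimation) implanted sc with 5 × 10^5 CA755 cells; compound given iv in 0.9% saline (0.2 mL/20 g body weight), 3 mg/kg/day × 4. Tumors weighed at day 11; inhibition (%) = (A − B)/A × 100, A and B being mean control and treated tumor weights. Five mice per group; Bartlett's, Dunnett's, Scheffé's tests.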

[16] = test system: Mus musculus; assay: In vivo ratio of median survival time of drug-treated to control, untreated tumor-bearing mice at a dose of 7 mg/kg for 5 days; format: functional
How it was run: (§1)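 Male Swiss nu/nu mice, about 5 weeks old, acclimated 1 week. LOX melanoma was first grown sc in nude mice, then made into a single-cell suspension with RBCs lysed by ammonium chloride. Each mouse got 2×10^6 LOX cells ip in PBS. From the next day, compound was given ip in 45% hydroxypropyl β-cyclodextrin in water. T/C is median survival of treated over untreated controls, as a percentage. Five mice per group.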

[17] = test system: Mus musculus; assay: In vivo ratio of median survival time of drug-treated to control, untreated tumor-bearing mice at a dose of 4 mg/kg for 5 days; format: functional; how it was run: as §1
[18] = test system: Mus musculus; assay: In vivo ratio of median survival time of drug-treated to control, untreated tumor-bearing mice at a dose of 2 mg/kg for 5 days; format: functional
[19] = test system: Mus musculus; assay: In vivo ratio of median survival time of drug-treated to control, untreated tumor-bearing mice at a dose of 5 mg/kg for 4 day; format: functional

`CC(=O)[O-].CCn1c(=O)/c(=C2\Sc3ccccc3N2C)s/c1=C\c1sc2ccccc2[n+]1CC` gave an LD50 [1] of 5 mg/kg, an IC50 ([2]; Homo sapiens, CX-1) of 60 nM and an IC50 [3] of 1400 nM. For the same molecule, the T/C [4] was 163%, the LD50 [5] was 30 mg/kg and the TI [6] was 59.4%. The IC50 ([7]; Homo sapiens, KB) was 60 nM.

Work on `CCN1CCS/C1=C\C=c1/s/c(=C\c2sc3c4ccccc4ccc3[n+]2C)n(CC)c1=O` yielded an IC50 ([2]; Homo sapiens, CX-1) of 30 nM and an IC50 ([7]; Homo sapiens, KB) of 490 nM.

Work on `CCn1c(=O)/c(=C/C=C2/N(C)c3ccccc3C2(C)C)s/c1=C\c1oc2c3ccccc3ccc2[n+]1CC.Cc1ccc(S(=O)(=O)[O-])cc1` yielded an IC50 ([2]; Homo sapiens, CX-1) of 10 nM, a T/C [8] of 94% and an IC50 ([7]; Homo sapiens, KB) of 270 nM.

`CC(=O)[O-].CCN1C(C)=CS/C1=C\C=c1/s/c(=C\c2sc3ccccc3[n+]2CC)n(CC)c1=O` gave an IC50 ([2]; Homo sapiens, CX-1) of 60 nM, a T/C [9] of 138% and an IC50 ([7]; Homo sapiens, KB) of 250 nM.

Work on `CCn1c(=O)/c(=C2\Sc3ccccc3N2C)s/c1=C\c1cccc[n+]1CC.[I-]` yielded an IC50 ([2]; cx-1) of 800 nM, a solubility [10] of 200 µg/mL and a solubility [11] of under 100 µg/mL. The IC50 ([7]; kb) was 46800 nM.

`CCN1/C(=C/C=c2\s/c(=C\c3sc4ccc5ccccc5c4[n+]3CC)n(CC)c2=O)Sc2ccc3ccccc3c21.Cc1ccc(S(=O)(=O)[O-])cc1` showed an IC50 ([2]; Homo sapiens, CX-1) of 40 nM, a T/C [12] of 126% and an IC50 ([7]; Homo sapiens, KB) of 210 nM.

For `CCN1CCS/C1=C\C=c1/s/c(=C\c2sc3c4ccccc4ccc3[n+]2CCO)n(CC)c1=O`, the IC50 ([2]; Homo sapiens, CX-1) was 390 nM.

Molecule `CC(=O)[O-].CCn1c(=O)/c(=C2\Sc3ccccc3N2C)s/c1=C\c1cccc[n+]1CC` has a T/C [13] of over 310%, an LD50 [1] of 20 mg/kg and an IC50 ([2]; cx-1) of 1100 nM. For the same molecule, the solubility [10] was over 5000 µg/mL, the LD50 [5] was 50 mg/kg and the IC50 [14] was 63200 nM. The solubility [11] was over 5000 µg/mL, the TI [15] was 76.5% and the IC50 ([7]; kb) was 860 nM.

`CCn1c(=O)/c(=C2\Sc3ccc4ccccc4c3N2C)s/c1=C\c1sc2c3ccccc3ccc2[n+]1CC.[Cl-]` showed an IC50 ([2]; Homo sapiens, CX-1) of 50 nM, a T/C [16] of 112% and an IC50 ([7]; Homo sapiens, KB) of 340 nM.

With `CCCC[n+]1c(/C=c2\s/c(=C\C=C3/SCCN3CC)c(=O)n2CC)sc2c3ccccc3ccc21` the IC50 ([2]; Homo sapiens, CX-1) was 30 nM and the IC50 ([7]; Homo sapiens, KB) was 460 nM.

`CC(=O)[O-].CCn1c(=O)/c(=C2\Sc3ccccc3N2C)s/c1=C\c1oc2ccccc2[n+]1CC` gave a T/C [13] of 140%, an LD50 [1] of over 10 mg/kg and an IC50 ([2]; Homo sapiens, CX-1) of 180 nM. For the same molecule, the IC50 [3] was 14700 nM, the LD50 [5] was 10 mg/kg and the IC50 ([7]; Homo sapiens, KB) was 1130 nM.

For `CC(=O)[O-].CCn1c(=O)/c(=C2\Sc3ccccc3N2C)s/c1=C\c1scc(C)[n+]1CC`, the LD50 [1] was 20 mg/kg, the IC50 ([2]; Homo sapiens, CX-1) was 110 nM and the IC50 [3] was 23600 nM. The LD50 [5] was 30 mg/kg, the T/C [17] was over 173% and the IC50 ([7]; Homo sapiens, KB) was 950 nM.

Work on `CC(=O)[O-].CCn1c(=O)/c(=C2\Sc3ccccc3N2C)s/c1=C\C1=[N+](CC)CCS1` yielded an LD50 [1] of 15 mg/kg, an IC50 ([2]; Homo sapiens, CX-1) of 1040 nM and a T/C [18] of 133%. It also gave an IC50 [3] of 13200 nM, an LD50 [5] of 40 mg/kg and an IC50 ([7]; Homo sapiens, KB) of 6220 nM.

`CCn1c(=O)/c(=C2\Sc3ccccc3N2C)s/c1=C\c1cccc[n+]1CC.[Cl-]` showed an LD50 [1] of 20 mg/kg, a T/C [19] of over 344% and a solubility [10] of over 5000 µg/mL. For the same molecule, the LD50 [5] was 50 mg/kg, the solubility [11] was over 5000 µg/mL and the TI [15] was 75.5%. The IC50 ([7]; kb) was 810 nM.

In the case of `CCn1c(=O)/c(=C2\Oc3ccccc3N2C)s/c1=C\c1cccc[n+]1CC`, the IC50 ([2]; Homo sapiens, CX-1) is reported as over 2400 nM and the IC50 ([7]; Homo sapiens, KB) is reported as 3730 nM.

Work on `CC(=O)[O-].CCn1c(=O)/c(=C2\Sc3ccc4ccccc4c3N2C)s/c1=C\c1oc2c3ccccc3ccc2[n+]1CC` yielded an IC50 ([2]; Homo sapiens, CX-1) of 680 nM, a T/C [18] of 120% and an IC50 ([7]; Homo sapiens, KB) of 80 nM.

With `CC(=O)[O-].CCn1c(=O)/c(=C2\SCCN2C)s/c1=C\c1sc2ccc3ccccc3c2[n+]1CC` the IC50 ([2]; Homo sapiens, CX-1) was 160 nM, the T/C [17] was 106% and the IC50 ([7]; Homo sapiens, KB) was 250 nM.

Molecule `CC(=O)[O-].CCn1c(=O)/c(=C2\Sc3ccccc3N2C)s/c1=C\c1ccc2ccccc2[n+]1CC` has an LD50 [1] of 10 mg/kg, an IC50 ([2]; Homo sapiens, CX-1) of 280 nM and a T/C [18] of 124%. For the same molecule, the IC50 [3] was 8700 nM, the LD50 [5] was 30 mg/kg and the IC50 ([7]; Homo sapiens, KB) was 280 nM.

Work on `CCN1CCS/C1=C\C=c1/s/c(=C\c2sc3c4ccccc4ccc3[n+]2CCC(=O)O)n(CC)c1=O` yielded an IC50 ([2]; Homo sapiens, CX-1) of over 1500 nM and an IC50 ([7]; Homo sapiens, KB) of over 15000 nM.

Molecule `CCN1C=CC=C/C1=C\C=c1/s/c(=C\c2sc3ccc4ccccc4c3[n+]2CC)n(CC)c1=O.[Cl-]` has an IC50 ([2]; Homo sapiens, CX-1) of 80 nM, a T/C [17] of 122% and an IC50 ([7]; Homo sapiens, KB) of 770 nM.

In the case of `CC(=O)[O-].CCn1c(=O)/c(=C2\Sc3ccccc3N2C)s/c1=C\C1CCC[n+]2c1sc1ccccc12` (stereo unspecified), the LD50 [1] is reported as 3 mg/kg, the IC50 ([2]; Homo sapiens, CX-1) is reported as 230 nM and the IC50 [3] is reported as 2900 nM. It also gave an LD50 [5] of 30 mg/kg, a T/C [17] of over 208% and an IC50 ([7]; Homo sapiens, KB) of 230 nM.

`CCN1CCS/C1=C\C=c1/s/c(=C\c2sc3c4ccccc4ccc3[n+]2CC)n(CC)c1=O` gave an IC50 ([2]; Homo sapiens, CX-1) of 20 nM and an IC50 ([7]; Homo sapiens, KB) of 320 nM.

Work on `CCn1c(=O)/c(=C/C=C2\Sc3ccc4ccccc4c3N2C)s/c1=C\c1scc(C)[n+]1CC` yielded an IC50 ([2]; Homo sapiens, CX-1) of over 1800 nM and an IC50 ([7]; Homo sapiens, KB) of 2000 nM.

`CCn1c(=O)/c(=C2\C=CC=CN2C)s/c1=C\c1sc2ccccc2[n+]1CC` gave an IC50 ([2]; Homo sapiens, CX-1) of 1760 nM and an IC50 ([7]; Homo sapiens, KB) of 2170 nM.

Molecule `CC(=O)[O-].CCN1/C(=C/C=c2\s/c(=C\C3=[N+](CC)CCS3)n(CC)c2=O)C=Cc2ccccc21` has an IC50 ([2]; Homo sapiens, CX-1) of 160 nM, a T/C [12] of 143% and an IC50 ([7]; Homo sapiens, KB) of 910 nM.
